Holding throughout (type): ADME, organism-based
A short description of data set [1]: AUC in rat at 0.5 mg/kg, iv. Details: dose 0.5 mg/kg, route intravenous. The note with it: plasma. In a few lines: (§1)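 Rats given 0.5 mg/kg iv and 10 mg/kg po. The iv plasma values are the mean from three rats; the po plasma values come from a single rat.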
Data set [2] is described as follows: AUC in rat at 10 mg/kg, po. Also on record: dose 10 mg/kg, route oral. Conditions: plasma. Summed up: as §1
Data set [3] is described as follows: Oral bioavailability in rat at 10 mg/kg. Conditions: in vivo. Summed up: as §1

On to `CN1CCC(C(=O)Nc2cc3cc[nH]c(=O)c3cc2Cl)CC1`, for which the values for the AUC in data set [1] and in data set [2] were 127 ng·h/mL and 1780 ng·h/mL, respectively. The same compound had a bioavailability in data set [3] of 70%.
Take `O=C(Nc1cc2cc[nH]c(=O)c2cc1Cl)C1CCNCC1`: the values for the exposure (AUC) in data set [1] and in data set [2] were 161 ng·h/mL and 141 ng·h/mL, respectively. For the same compound, the bioavailability in data set [3] was 4.4%.
With `N[C@H]1CC[C@@H](C(=O)Nc2cc3cc[nH]c(=O)c3cc2Cl)CC1`, the AUC in data set [1] turned out to be 119 ng·h/mL; in data set [2], 338 ng·h/mL. This compound came in with a bioavailability in data set [3] of 20%.

Values taken from ChEMBL document CHEMBL1221307, “Substituted 2H-isoquinolin-1-ones as potent Rho-kinase inhibitors: part 2, optimization for blood pressure reduction in spontaneously hypertensive rats” (Bioorg Med Chem Lett, 2010).
